Values joined by “and” are separate entries in the source; they are usually repeats but may differ in a detail not shown here. Equal values may be shown once. Read-outs that look alike come from different tables or passages of the source.
Legend:
[1] = Percentage recovery of unchanged panduratin A in urine and feces; type: in vivo, Male Wistar rats; details: rats
Summary of the method: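 Male Wistar rats (n=5/group, fasted 12 h) were dosed with 4.5 mg/kg i.v. (tail vein) or 45 mg/kg oral pure compound, both in 50% DMSO. Urine and feces were collected in metabolic cages at 0–24 and 24–72 h. Feces were bead-homogenised in methanol. Samples were precipitated with methanol containing glycyrrhizin as internal standard and quantified by negative-ESI triple-quadrupole LC-MS (calibration 0.98–1000 μg/L). Recovery is the amount excreted divided by the dose.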

[2] = Detection of panduratin A metabolites by QTOF LCMS in plasma, urine and feces; type: in vivo, Male Wistar rats; details: rats
Summary of the method: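 Male Wistar rats (fasted 12 h) received 4.5 mg/kg test compound i.v. via the lateral tail vein in 50% DMSO. Plasma came from tail-vein blood spun at 5000 g, 10 min, 4°C. Urine and feces were collected in metabolic cages at 0–24 and 24–72 h. Samples were methanol-precipitated and run on QTOF LC-MS with a C18 column at 35 °C and a 0.1% formic acid water/acetonitrile gradient.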

[3] = rats
SARS-CoV-2 = details: read-out: IC50, anti-SARS-CoV-2 activity; Vero E6 cells; cited from earlier work
HIV-1 protease = details: read-out: IC50, HIV-1 protease activity; cited from earlier work
Nitric oxide = details: read-out: IC50, nitric oxide inhibition; cited from earlier work
prostaglandin E2 = details: read-out: IC50, prostaglandin E2 inhibition; cited from earlier work
[4] = low solubility but high permeability; cited from earlier work
[5] = intravenous administration, 0–72 h
[6] = 45 mg/kg as panduratin A p.o., IC50 from ref 7

## COc1cc(O)c(C(=O)[C@@H]2[C@H](CC=C(C)C)C(C)=CC[C@H]2c2ccccc2)c(O)c1 [Panduratin A]
[1]; [5]
  unchanged panduratin A excreted in urine: 2 % of the administered dose
  unchanged panduratin A excreted via feces: 25 % of the administered dose
[1]; single oral administration, 0–72 h
  unchanged panduratin A excreted in urine: ~1 % of the administered dose
[1]; summary over i.v. and oral groups
  unchanged panduratin A excreted in feces, over the experimental groups: 20–30 % of the administered dose and 22–60 % of the administered dose
[2]
  glucuronidation form of panduratin A: not detected
[2]; after i.v. 4.5 mg/kg
  metabolites in plasma or urine (QTOF LCMS): none of the metabolites of panduratin A were detected in plasma or urine
[3]; 4.5 mg/kg i.v.
  plasma concentration after 72 h: 500 ng/mL
[3]; [6]
  Cmax of panduratin A relative to in vitro anti-SARS-CoV-2 IC50: approximately 15 fold
  minimum plasma concentration at 24 h relative to in vitro anti-SARS-CoV-2 IC50: approximately 10 fold
[3]; 45 mg/kg as panduratin A single p.o.
  plasma concentration after 72 h: 500 ng/mL
SARS-CoV-2
  IC50: 0.81 µM
HIV-1 protease
  IC50: 18.7 µM
Nitric oxide
  IC50: 0.175 µM
Prostaglandin E2
  IC50: 0.0195 µM
[4]
  BCS class: BCS class II
